Consider twelve molecules from ChEMBL document CHEMBL4665773, “Structure activity relationship exploration of 5-hydroxy-2-(3-phenylpropyl)chromones as a unique 5-HT receptor antagonist scaffold” (Bioorg Med Chem Lett, 2020).

T1 sequence (P41595 whole entry): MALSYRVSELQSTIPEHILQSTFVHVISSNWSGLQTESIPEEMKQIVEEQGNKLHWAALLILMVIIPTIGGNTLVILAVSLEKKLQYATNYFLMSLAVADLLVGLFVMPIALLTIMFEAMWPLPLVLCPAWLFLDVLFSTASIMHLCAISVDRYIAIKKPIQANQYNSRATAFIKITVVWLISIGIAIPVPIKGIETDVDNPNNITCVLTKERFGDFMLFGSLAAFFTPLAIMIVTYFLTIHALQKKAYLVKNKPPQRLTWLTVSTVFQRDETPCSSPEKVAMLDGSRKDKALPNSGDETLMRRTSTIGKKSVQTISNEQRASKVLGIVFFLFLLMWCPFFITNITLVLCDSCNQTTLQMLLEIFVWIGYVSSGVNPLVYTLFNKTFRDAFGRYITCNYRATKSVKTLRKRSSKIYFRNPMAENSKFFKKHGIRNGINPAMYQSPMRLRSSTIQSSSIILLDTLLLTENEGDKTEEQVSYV

One assay addresses T1, 5-hydroxytryptamine receptor 2B (Homo sapiens, UniProt P41595). Description: Antagonist activity at 5HT2B receptor (unknown origin) at 10 uM by radioligand binding assay relative to control.
Settings: not given
Consider `O=c1cc(CCCc2ccc(OC(F)(F)F)cc2)oc2cccc(O)c12`, for which the inhibition amounted to 35.3%.

The assay is the same for the next values; noted with them: filed as antagonist.
In the case of `O=c1cc(CCCc2ccc(Cl)cc2)oc2cccc(O)c12`, the inhibition came out at 50.4%.

In the case of `O=c1cc(CCCc2cccc(Cl)c2)oc2cccc(O)c12`, the inhibition was found to be 61.7%.

With `COc1ccc(CCCc2cc(=O)c3c(O)cccc3o2)cc1`, the inhibition worked out at 75.3%.

On to `N#Cc1cccc(CCCc2cc(=O)c3c(O)cccc3o2)c1`, for which the inhibition was 91.1%.

For `O=c1cc(CCCc2ccc(F)cc2)oc2cccc(O)c12`, the inhibition is 49.2%.

On to `Cc1cccc(CCCc2cc(=O)c3c(O)cccc3o2)c1`, for which the inhibition stood at 57.7%.

Take `O=c1cc(CCCc2cccc(F)c2)oc2cccc(O)c12`: the inhibition came to 52.7%.

For `O=c1cc(CCCc2ccc(C(F)(F)F)cc2)oc2cccc(O)c12`, the inhibition is 50%.

As for `COc1cccc(CCCc2cc(=O)c3c(O)cccc3o2)c1`, the inhibition stood at 69.3%.

For the molecule `Cc1ccc(CCCc2cc(=O)c3c(O)cccc3o2)cc1`, the inhibition was determined as 50%.

For the molecule `O=c1cc(CCCc2cccc(C(F)(F)F)c2)oc2cccc(O)c12`, the inhibition is 65.8%.

For a further assay, the target named is T1, 5-hydroxytryptamine receptor 2B. Description: Agonist activity at 5-HT2B receptor (unknown origin) by calcium mobilization assay. Type of assay: functional.
Settings: not given
(Calcium flux is commonly read through the fluorescence of an indicator in the cells.)
`N#Cc1cccc(CCCc2cc(=O)c3c(O)cccc3o2)c1`: the EC50 is 501 nM.

The next assay deals with 5-hydroxytryptamine receptor 2A (Homo sapiens) (UniProt P28223). In words: Antagonist activity at 5HT2A receptor (unknown origin) at 10 uM by radioligand binding assay relative to control.
Chain of 5-hydroxytryptamine receptor 2A (Homo sapiens) (P28223 whole entry): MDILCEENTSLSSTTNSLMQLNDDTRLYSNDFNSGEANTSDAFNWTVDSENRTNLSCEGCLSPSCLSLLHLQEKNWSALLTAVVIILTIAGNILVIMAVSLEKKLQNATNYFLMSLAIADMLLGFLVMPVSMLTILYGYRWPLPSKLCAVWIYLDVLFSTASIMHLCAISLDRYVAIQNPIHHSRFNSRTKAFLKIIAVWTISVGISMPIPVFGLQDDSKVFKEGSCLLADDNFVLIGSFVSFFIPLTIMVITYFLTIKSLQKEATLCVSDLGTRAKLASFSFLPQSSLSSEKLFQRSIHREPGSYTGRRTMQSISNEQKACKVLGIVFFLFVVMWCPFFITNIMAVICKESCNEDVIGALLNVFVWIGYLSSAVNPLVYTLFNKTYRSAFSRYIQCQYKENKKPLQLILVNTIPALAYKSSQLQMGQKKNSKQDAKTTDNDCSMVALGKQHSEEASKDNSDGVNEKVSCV
Settings: not given
As for `O=c1cc(CCCc2ccc(Cl)cc2)oc2cccc(O)c12`, the inhibition worked out at 9.3%.

In the case of `O=c1cc(CCCc2cccc(Cl)c2)oc2cccc(O)c12`, the inhibition is 13.9%.

In the case of `COc1ccc(CCCc2cc(=O)c3c(O)cccc3o2)cc1`, the inhibition was -1.6%.

As for `N#Cc1cccc(CCCc2cc(=O)c3c(O)cccc3o2)c1`, the inhibition was found to be 7.2%.

For `O=c1cc(CCCc2ccc(F)cc2)oc2cccc(O)c12`, the inhibition stood at 14.2%.

For the molecule `Cc1cccc(CCCc2cc(=O)c3c(O)cccc3o2)c1`, the inhibition was 14.4%.

Consider `O=c1cc(CCCc2cccc(F)c2)oc2cccc(O)c12`, for which the inhibition is 8.4%.

For the molecule `O=c1cc(CCCc2ccc(C(F)(F)F)cc2)oc2cccc(O)c12`, the inhibition stood at 19.5%.

On to `COc1cccc(CCCc2cc(=O)c3c(O)cccc3o2)c1`, for which the inhibition worked out at 9.8%.

With `O=c1cc(CCCc2ccc(OC(F)(F)F)cc2)oc2cccc(O)c12`, the inhibition is -5%.

Consider `Cc1ccc(CCCc2cc(=O)c3c(O)cccc3o2)cc1`, for which the inhibition is 17.2%.

For `O=c1cc(CCCc2cccc(C(F)(F)F)c2)oc2cccc(O)c12`, the inhibition came out at 8.7%.

For another assay, the target named is T1, 5-hydroxytryptamine receptor 2B. In words: Agonist activity at 5-HT2B receptor (unknown origin) assessed as maximal response at 10 uM by calcium mobilization assay relative to 3 nM 5-HT. The class given is functional.
Settings: not given
Summed up:
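Calcium mobilization read-out of agonism at 5-HT2B, with 5-HT as the reference agonist. Potency is expressed as pEC50. Maximal response to test compound at 10 μM is expressed relative to the maximal response to 5-HT at 3.0 nM.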
On to `N#Cc1cccc(CCCc2cc(=O)c3c(O)cccc3o2)c1`, for which the Rmax turned out to be 12%.

A further assay shares this target. In words: Antagonist activity at 5HT2B receptor (unknown origin) by radioligand binding assay.
Settings: not given
`O=c1cc(CCCc2ccc(Cl)cc2)oc2cccc(O)c12`: the Ki was 2510 nM. In other words, the single-digit micromolar range.

`O=c1cc(CCCc2cccc(Cl)c2)oc2cccc(O)c12`: the Ki was 2000 nM. This Ki and that of the molecule before are within 1.5-fold of each other.

`N#Cc1cccc(CCCc2cc(=O)c3c(O)cccc3o2)c1`: the Ki was 79.4 nM.

As for `Cc1cccc(CCCc2cc(=O)c3c(O)cccc3o2)c1`, the Ki was 2000 nM.

`O=c1cc(CCCc2cccc(F)c2)oc2cccc(O)c12`: the affinity corresponds to a Ki of 2510 nM. The Ki values of the last two molecules are within 1.5-fold of each other.

For the molecule `O=c1cc(CCCc2ccc(C(F)(F)F)cc2)oc2cccc(O)c12`, the inhibition constant Ki was 2510 nM.

Consider `Cc1ccc(CCCc2cc(=O)c3c(O)cccc3o2)cc1`, for which the Ki is 1580 nM.

Molecule `O=c1cc(CCCc2cccc(C(F)(F)F)c2)oc2cccc(O)c12` showed a Ki of 1000 nM.

The next assay has as its target T2, 5-hydroxytryptamine receptor 2C (Homo sapiens) (UniProt P28335).
T2 sequence (whole entry): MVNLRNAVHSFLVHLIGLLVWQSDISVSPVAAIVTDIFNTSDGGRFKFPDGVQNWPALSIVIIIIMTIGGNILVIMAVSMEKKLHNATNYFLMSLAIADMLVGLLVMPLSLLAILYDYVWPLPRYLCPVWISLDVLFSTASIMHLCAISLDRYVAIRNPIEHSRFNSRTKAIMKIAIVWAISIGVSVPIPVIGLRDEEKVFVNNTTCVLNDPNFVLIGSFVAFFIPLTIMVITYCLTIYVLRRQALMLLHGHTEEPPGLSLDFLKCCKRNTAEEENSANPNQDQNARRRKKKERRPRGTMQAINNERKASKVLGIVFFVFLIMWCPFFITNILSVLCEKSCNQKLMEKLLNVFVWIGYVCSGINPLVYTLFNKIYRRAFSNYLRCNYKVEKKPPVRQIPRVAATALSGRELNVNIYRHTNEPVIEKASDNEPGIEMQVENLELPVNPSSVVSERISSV
In words: Antagonist activity at 5HT2C receptor (unknown origin) 10 uM by radioligand binding assay relative to control.
Settings: not given
Take `O=c1cc(CCCc2ccc(Cl)cc2)oc2cccc(O)c12`: the inhibition is 35.8%.

Consider `N#Cc1cccc(CCCc2cc(=O)c3c(O)cccc3o2)c1`, for which the inhibition turned out to be 15.5%.

Take `O=c1cc(CCCc2ccc(F)cc2)oc2cccc(O)c12`: the inhibition was 33.9%.

As to `O=c1cc(CCCc2ccc(C(F)(F)F)cc2)oc2cccc(O)c12`, the inhibition is 36%.

Turning to `O=c1cc(CCCc2ccc(OC(F)(F)F)cc2)oc2cccc(O)c12`, the inhibition was found to be 32.6%.

Staying with this assay, now noted: filed as antagonist.
Take `O=c1cc(CCCc2cccc(Cl)c2)oc2cccc(O)c12`: the inhibition was 44.8%.

On to `COc1ccc(CCCc2cc(=O)c3c(O)cccc3o2)cc1`, for which the inhibition came out at 87.9%.

For `Cc1cccc(CCCc2cc(=O)c3c(O)cccc3o2)c1`, the inhibition is 59.4%.

Consider `O=c1cc(CCCc2cccc(F)c2)oc2cccc(O)c12`, for which the inhibition turned out to be 44.4%.

Take `COc1cccc(CCCc2cc(=O)c3c(O)cccc3o2)c1`: the inhibition turned out to be 67.4%.

On to `Cc1ccc(CCCc2cc(=O)c3c(O)cccc3o2)cc1`, for which the inhibition was 51.2%.

With `O=c1cc(CCCc2cccc(C(F)(F)F)c2)oc2cccc(O)c12`, the inhibition was found to be 43.5%.

Another assay has as its target T3, 5-hydroxytryptamine receptor 2C (Homo sapiens, UniProt P28335).
T3 sequence (P28335 whole entry): T2 sequence (whole entry)
Description: Antagonist activity at 5HT2C receptor (unknown origin) by radioligand binding assay.
Settings: not given
As to `Cc1cccc(CCCc2cc(=O)c3c(O)cccc3o2)c1`, the affinity corresponds to a Ki of 3160 nM. That is a single-digit micromolar value.

In turn, `Cc1ccc(CCCc2cc(=O)c3c(O)cccc3o2)cc1` had a Ki of 3160 nM.

Another assay deals with T1, 5-hydroxytryptamine receptor 2B. In words: Antagonist activity at 5-HT2B receptor (unknown origin) assessed as inhibition of 5HT-indued response by calcium mobilization assay. The class given is functional.
Settings: not given
Summed up: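 Antagonist mode of the 5-HT2B calcium mobilization assay: 5-HT at 1.6 nM was challenged with various concentrations of test compound. Inhibition is expressed as pIC50.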
`N#Cc1cccc(CCCc2cc(=O)c3c(O)cccc3o2)c1`: the IC50 was 6310 nM.

What is called inhibition is the drop in the measured response relative to a control, in per cent. For orientation: EC50 means the midpoint of the concentration-response curve. One may read the Ki as the dissociation constant of the complex between target and ligand, obtained from inhibition or displacement. Broadly, the IC50 is the concentration needed to halve the response being measured.
